Source: ChEMBL document CHEMBL1147184, “Design and synthesis of long-acting inhibitors of dipeptidyl peptidase IV” (Bioorg Med Chem, 2007)
Activity calls are given as the source filed them. No cut-off for these calls is given here.

Columns and labels:
[1] = test system: Rattus norvegicus; assay: Ex vivo inhibition of DPP4 in Sprague-Dawley rat plasma at 1 mg/kg, po after 6 hrs; type: functional
Summary of the method: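 Male SD rats, 6–7 weeks old, fasted at least 8 h, given a single oral dose of 1 mg/kg in 0.5% methylcellulose. Jugular blood taken before dosing and up to 10 h after. Plasma mixed 1:1 with 60 µM Gly-Pro-AMC. Initial rate taken from AMC fluorescence (ex 355/em 460 nm) at 37 °C. Percent inhibition calculated against basal activity.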

[2] = organism: Rattus norvegicus; assay: animal or person; details: Sprague-Dawley, Plasma, po, 10 h, read-out: Inhibition
[3] = test system: Rattus norvegicus; assay: Effect on plasma glucose level in orally dosed Sprague-Dawley rat by OGTT assay; type: functional, organism-based
Summary of the method: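 Male SD rats (400–460 g) fasted at least 20 h. Vehicle (0.5% methylcellulose) or drug at 0.01, 0.03 or 0.1 mg/kg given po at −30 min, then oral glucose 1 g/kg at 0 min. Tail blood taken at −5, 5, 10, 15, 30, 60 and 120 min. Plasma glucose read by glucose oxidase–peroxidase dye method. Mean ± SE, n = 8; Student's t-test vs vehicle.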

[4] = Stability in Tris buffer at pH 7.4; type: physicochemical
Summary of the method: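 Compound at 1 mg/mL in 100 mM Tris buffer, pH 7.4, held at room temperature. Remaining parent measured by LC/MS peak area at 0, 2, 6 and 24 h. Half-life obtained from a linear first-order fit of log(peak area/time-zero area) against time.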

[5] = Oral bioavailability in Sprague-Dawley rat at 1 mg/5 ml/kg, po; type: ADME, organism-based; details: in vivo, 1 mg/kg
Summary of the method: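 Male SD rats, 5–7 weeks old, fasted 24 h, n = 3 per route. Oral dose 1 mg/5 mL/kg in 0.5% methylcellulose. Slow iv bolus of 0.3 mg/2 mL/kg in saline via jugular vein. Jugular blood sampled from 0 to 24 h; plasma analysed by LC/MS/MS. F = (AUCpo/Dpo)/(AUCiv/Div) × 100.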

[6] = Oral bioavailability in Sprague-Dawley rat at 10 mg/5 ml/kg, po; type: ADME, organism-based; details: in vivo, 10 mg/kg
Summary of the method: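 Male SD rats, 5–7 weeks old, fasted 24 h. Oral dose 10 mg/5 mL/kg in 0.5% methylcellulose compared with iv bolus of 0.3 mg/2 mL/kg in saline via jugular vein. Plasma sampled from 0 to 24 h and measured by LC/MS/MS. F calculated from dose-normalised AUC ratio, po over iv.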

[7] = target: Dipeptidyl peptidase 4 (Rattus norvegicus) (UniProt P14740); assay: Inhibition of DPP4 in rat liver microsomes in presence of UDPGA; details: Microsome
[8] = Drug level in blood of Sprague-Dawley rat at 1 mg/kg, po after 0.25 hrs in absence of glucuronidase; type: ADME, organism-based; parameters: dose 1 mg/kg, route oral; details: read-out: Drug uptake
Summary of the method: (§1)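 Male SD rats, fasted 24 h, given a single oral dose of 1 mg/kg as a solution in 0.5% methylcellulose. Blood drawn from the jugular vein. Plasma protein precipitated with acetonitrile, supernatant evaporated and reconstituted in mobile phase, then analysed by LC/MS/MS with no β-glucuronidase/arylsulfatase step.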

[9] = Drug level in blood of Sprague-Dawley rat at 1 mg/kg, po after 6 hrs in absence of glucuronidase; type: ADME, organism-based; parameters: dose 1 mg/kg, route oral; details: read-out: Drug uptake; summary of the method: as §1
[10] = Drug level in blood of Sprague-Dawley rat at 1 mg/kg, po after 2 hrs in absence of glucuronidase; type: ADME, organism-based; parameters: dose 1 mg/kg, route oral; details: read-out: Drug uptake; summary of the method: as §1

Dipeptidyl peptidase 4 (Rattus norvegicus), sequence (P14740 whole entry, looked up): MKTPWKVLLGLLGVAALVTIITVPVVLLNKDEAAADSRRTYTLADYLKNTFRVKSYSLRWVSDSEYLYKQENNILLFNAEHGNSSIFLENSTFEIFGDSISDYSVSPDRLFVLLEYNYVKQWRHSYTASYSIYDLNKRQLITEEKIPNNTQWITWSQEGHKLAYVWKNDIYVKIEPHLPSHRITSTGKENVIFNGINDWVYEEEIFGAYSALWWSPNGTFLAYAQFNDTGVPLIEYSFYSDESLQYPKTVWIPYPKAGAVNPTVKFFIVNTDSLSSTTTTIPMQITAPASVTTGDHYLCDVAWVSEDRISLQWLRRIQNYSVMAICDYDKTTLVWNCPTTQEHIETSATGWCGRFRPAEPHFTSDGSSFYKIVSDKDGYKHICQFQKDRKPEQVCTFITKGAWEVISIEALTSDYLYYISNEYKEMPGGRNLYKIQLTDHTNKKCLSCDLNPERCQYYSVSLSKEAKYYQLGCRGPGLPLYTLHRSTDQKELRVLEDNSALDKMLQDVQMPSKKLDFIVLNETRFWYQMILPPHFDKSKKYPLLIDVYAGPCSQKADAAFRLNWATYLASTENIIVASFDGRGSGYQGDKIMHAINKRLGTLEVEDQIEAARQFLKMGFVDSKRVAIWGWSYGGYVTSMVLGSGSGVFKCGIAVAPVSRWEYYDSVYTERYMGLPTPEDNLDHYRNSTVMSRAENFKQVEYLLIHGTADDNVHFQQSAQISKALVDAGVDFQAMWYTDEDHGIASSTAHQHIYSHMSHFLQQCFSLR

half-life [4] [h] | Compound | inhibition in vivo at 1 mg/kg [1] [%] | further results
– | COc1c(O)ccc(C)c1[C@@H]1CN[C@H](C(=O)N2CCC[C@H]2C#N)C1 | 94 | bioavailability [5]: 2%; inhibition in vivo at 1 mg/kg [2]: 86%
3.2 | N#C[C@@H]1CCCN1C(=O)[C@@H]1C[C@H](c2ccccc2O)CN1 | 43 | –
– | CC(C)C[C@@H]1CN[C@H](C(=O)N2CCC[C@H]2C#N)C1 | 40 | –
– | C=CC[C@@H]1CN[C@H](C(=O)N2CCC[C@H]2C#N)C1 | 38 | –
– | N#C[C@@H]1CCCN1C(=O)[C@@H]1C[C@H](C2C3CC4CC(C3)CC2C4)CN1 (stereo not given in full) | 47 | –
– | N#C[C@@H]1CCCN1C(=O)[C@@H]1C[C@H](C2CCCCC2)CN1 | 38 | –
– | Cc1cccc(C)c1[C@@H]1CN[C@H](C(=O)N2CCC[C@H]2C#N)C1 | 91 | –
31 | Cc1cc(O)cc(C)c1[C@@H]1CN[C@H](C(=O)N2CCC[C@H]2C#N)C1 | 88 | bioavailability [5]: 3%; inhibition in vivo at 1 mg/kg [2]: 57%
59 | COc1cc(O)cc(OC)c1[C@@H]1CN[C@H](C(=O)N2CCC[C@H]2C#N)C1 | 81 | inhibition in vivo at 1 mg/kg [2]: 66%
– | N#C[C@@H]1CCCN1C(=O)[C@@H]1CCCN1 | 20 | –
– | CCC[C@@H]1CN[C@H](C(=O)N2CCC[C@H]2C#N)C1 | 50 | –
49 | COc1cc(O)cc(C)c1[C@@H]1CN[C@H](C(=O)N2CCC[C@H]2C#N)C1 | 90 | inhibition in vivo at 1 mg/kg [2]: 73%; bioavailability [6]: 0.1%; Activity [7]: Active; concentration at 0.25 h [8]: 0.49 ng/mL
20 | N#C[C@@H]1CCCN1C(=O)[C@@H]1C[C@H](c2cccc(O)c2)CN1 | 77 | –
40 | Cc1cc(C)c([C@@H]2CN[C@H](C(=O)N3CCC[C@H]3C#N)C2)c(C)c1O | 39 | concentration at 6 h [9]: 0.95 ng/mL; concentration at 0.25 h [8]: 9.7 ng/mL; concentration at 2 h [10]: 0.65 ng/mL
– | C=C(C)C[C@@H]1CN[C@H](C(=O)N2CCC[C@H]2C#N)C1 | 27 | –
39 | CCc1cc(O)cc(C)c1[C@@H]1CN[C@H](C(=O)N2CCC[C@H]2C#N)C1 | 86 | –
– | N#C[C@@H]1CCCN1C(=O)[C@@H]1C[C@@H](c2ccccc2)CN1 | 17 | –
– | N#C[C@@H]1CCCN1C(=O)[C@@H]1C[C@H](c2ccccc2)CN1 | 60 | –
21 | N#C[C@@H]1CCCN1C(=O)[C@@H]1C[C@H](c2ccc(O)cc2)CN1 | 85 | –
– | CCOc1cc(O)cc(OCC)c1[C@@H]1CN[C@H](C(=O)N2CCC[C@H]2C#N)C1 | 79 | inhibition in vivo at 1 mg/kg [2]: 50%

Compound | half-life [4] [h] | inhibition in vivo at 1 mg/kg [1] [%] | further results
Cc1ccc(O)c(C)c1[C@@H]1CN[C@H](C(=O)N2CCC[C@H]2C#N)C1 | 65 | 95 | inhibition in vivo at 1 mg/kg [2]: 83%; Activity [3]: Dose-dependent effect
